Assay outcomes: PubChem BioAssay, The Scripps Research Institute Molecular Screening Center
TAAR1 antag – antagonists of human TAAR1; Q96RJ0; 360,000 tested, 1.5% active; inhibition, % at 3 µM; CHO RD-HGA16 TAAR1, Fluo-8 calcium fluorescence, antagonist;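 active = inhibition above a per-plate cutoff, the mean inhibition of test compounds on that plate plus 3 SD, cut at about 49% in these data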;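 note: 0% = DMSO plus EC80 beta-PEA response and 100% = DMSO alone without agonist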
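Test system: RD-HGA16 CHO cells with stable hTAAR1 and Gα16 / Probe or stimulus: EC80 β-phenethylamine stimulus / Times: seeding 17-24 h prior, 75-min 37 °C, 30-min RT dye loading / Detection: Fluo-8 calcium-sensitive fluorescence / Read-out basis: % inhibition scaled between DMSO and EC80 PEA controls / Repeats: singlicate, one well per test compound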
TAAR1 agonist – human TAAR1 agonism | Q96RJ0 | CHO RD-HGA16 TAAR1, Fluo-8 calcium fluorescence; vehicle wells 0%, saturating PEA agonist 100% | activation, % at 3 µM | 360,000 tested, 0.99% active;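 active = activation above the mean activation of all test compounds in the run plus 3 SD, cut at about 38% in these data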
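Test system: RD-HGA16 (CHO) cells co-expressing Gα16 and hTAAR1 / Benchmarks: DMSO vehicle as 0%, PEA at EC100 as 100% / Repeats: no replicates (n 1) / Measure: % activation from peak over basal fluorescence ratio, DMSO-to-PEA scaled / Timing: 17-24 h plating, Fluo-8 75 min 37 °C, 30 min RT / Technique: kinetic Fluo-8 calcium fluorescence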
OXTR potentiator – human OXTR potentiation; P30559; CHO-OTR cells, Fluo-8 calcium fluorescence, potentiator mode; 0% = oxytocin EC15, 100% = EC100; activation, % at 3 µM; 320,000 tested, 0.061% active;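 active = activation above that plate's cutoff, the mean activation of tested compounds plus 3 SD, cut at about 6.6% in these data, passing the limit was not always enough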;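 note: 100% uses oxytocin at 75 nM as the full agonist control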
Target sequence (P30559 whole entry, looked up): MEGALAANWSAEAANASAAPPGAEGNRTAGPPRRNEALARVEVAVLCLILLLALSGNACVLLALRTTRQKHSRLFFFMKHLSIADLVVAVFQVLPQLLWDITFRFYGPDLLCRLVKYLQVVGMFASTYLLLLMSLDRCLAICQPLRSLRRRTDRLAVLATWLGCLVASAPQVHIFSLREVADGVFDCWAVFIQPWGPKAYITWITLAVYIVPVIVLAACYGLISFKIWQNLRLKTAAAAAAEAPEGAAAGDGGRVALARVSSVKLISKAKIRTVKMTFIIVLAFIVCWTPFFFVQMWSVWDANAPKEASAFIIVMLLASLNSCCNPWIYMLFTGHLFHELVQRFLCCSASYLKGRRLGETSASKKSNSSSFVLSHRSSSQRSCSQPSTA
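Material: CHO-OTR cells, human receptor; compound dosing: single dose, 3.0 µM nominal final compound concentration; schedule: 6 min compound pre-incubation at room temperature, 100 s kinetic read; measured by: kinetic Fluo-8 calcium fluorescence; read-out basis: % activation vs EC15 and EC100 oxytocin; controls: EC15 oxytocin alone as 0%, 75 nM oxytocin as 100%; replicates: singlicate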
OXTR ag – activates the human oxytocin receptor. P30559. CHO-OTR cells, Fluo-8 calcium fluorescence; normalized: DMSO 0%, oxytocin 100%. activation, % at 3 µM. 320,000 tested, 0.32% active. AID 2435;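 active = activation above the mean of all tested compounds plus 3 SD, cutoff set per screening run, cut at about 20% in these data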;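 note: peak over basal fluorescence ratio from a 100 s FLIPR kinetic read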
V1R ag counter – counter-screen for oxytocin receptor agonists: human V1a receptor agonists. CHO-V1R cells, Fluo-8 calcium fluorescence, agonist mode; 0% DMSO, 100% 3 nM vasopressin. activation, % at 3 µM. 320,000 tested, 0.25% active. AID 2797;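 active = activation above the mean activation of all tested compounds plus 3 SD, per screening run, cut at about 20% in these data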;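 note: signal is peak over basal fluorescence ratio across a 100 second FLIPR read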
An asterisk follows results filed as active. Only some compounds are listed: those with a hit (about 2.3% of all), similar ones and a draw of the others.

COc1cc(/C=C/C(=O)/C=C(O)/C=C/c2ccc(O)c(OC)c2)ccc1O was read as TAAR1 antag 65.3*, TAAR1 agonist 43.9*, OXTR potentiator -10.2, OXTR ag 32.8* and V1R ag counter 40.9*.
C=CCC[C@@H](Cc1ccc(F)cc1)C(=O)OC[C@@H]1CCCN1C(=O)[C@@H](CC=C)CC(=O)N(CCO)Cc1ccccc1 was read as TAAR1 antag 57.4*, TAAR1 agonist 11.9, OXTR potentiator -7.4, OXTR ag 0.0 and V1R ag counter 0.3.
For COc1ccc(C(CCNCc2ccccc2)c2ccc(F)cc2)cc1 (stereo not drawn) the results were TAAR1 antag 19.5, TAAR1 agonist 24.6, OXTR potentiator -6.1, OXTR ag 7.5 and V1R ag counter 3.0.
O=C(C1CCCN(S(=O)(=O)c2cccc3nsnc23)C1)N1CCCCCC1 (stereo not drawn) was read as TAAR1 antag 17.8, TAAR1 agonist 0.3, OXTR potentiator -12.5, OXTR ag -0.4 and V1R ag counter 0.3.
`Cn1nc(CC(=O)Nc2ncc(Br)s2)c2ccccc2c1=O` gave TAAR1 antag 29.0, TAAR1 agonist 44.2*, OXTR potentiator -21.3, OXTR ag 12.4 and V1R ag counter 8.1.
Screening COc1ccccc1C(O)(C(=O)NN(C)c1ccccc1)c1ccccc1OC returned TAAR1 antag -16.2, TAAR1 agonist 0.4, OXTR potentiator -3.5, OXTR ag -1.7 and V1R ag counter -0.3.
O=C(CSc1nnc(-c2ccccc2)o1)c1nnc(-c2ccccc2)o1 was read as TAAR1 antag 8.8, TAAR1 agonist 5.9, OXTR potentiator -6.7, OXTR ag -0.3 and V1R ag counter -0.4.
For Cc1ccnc(NC(NC(=O)C(C)C)(C(F)(F)F)C(F)(F)F)c1 the results were TAAR1 antag -9.4, TAAR1 agonist 8.5, OXTR potentiator 2.5, OXTR ag 0.2 and V1R ag counter 0.3.
`CCCN(CCC)S(=O)(=O)c1ccc(C(=O)N2CCC(=O)c3ccccc32)cc1` gave TAAR1 antag 59.7*, TAAR1 agonist 7.0, OXTR potentiator -12.4, OXTR ag -1.5 and V1R ag counter 1.6.
`O=C(Nc1ncc(Cc2ccc(SC(F)F)cc2)s1)c1ccc(OC(F)F)cc1` gave TAAR1 antag -0.9, TAAR1 agonist 45.9*, OXTR potentiator -7.7, OXTR ag 23.2* and V1R ag counter 24.6*.
`CCOc1ccc2ncc(S(=O)(=O)c3ccccc3)c(N3CCN(c4ccccc4)CC3)c2c1` gave TAAR1 antag -26.4, TAAR1 agonist 0.0, OXTR potentiator -4.0, OXTR ag -0.3 and V1R ag counter 0.3.
For CC(=O)Nc1ccc(Nc2c3c4c(cccc4n(C)c2=O)C(=O)c2ccccc2-3)cc1 the results were TAAR1 antag 5.7, TAAR1 agonist 6.7, OXTR potentiator 1.0, OXTR ag 0.9 and V1R ag counter 0.5.
CCONC(=O)Nc1ccccc1 was read as TAAR1 antag -5.0, TAAR1 agonist 3.4, OXTR potentiator -1.2, OXTR ag 0.6 and V1R ag counter 0.4.
Screening CN(c1ccccc1)S(=O)(=O)c1cccc(NC(=O)c2cccc(C#N)c2)c1 returned TAAR1 antag 66.0*, TAAR1 agonist 21.5, OXTR potentiator -11.9, OXTR ag 4.5 and V1R ag counter 5.2.
Screening CC(C)c1ccc(NC(=O)Nc2nc(C(N)c3ccccc3)cs2)cc1 (stereo not drawn) returned TAAR1 antag 9.9 and TAAR1 agonist 45.1*.
For C=CCN1C[C@@H](COCc2ccccc2)OCCS1(=O)=O the results were TAAR1 antag -14.2 and TAAR1 agonist 0.6.
`CN(C)c1ccc(-c2csc(C(O)c3ccc(F)c(F)c3)n2)cc1` (stereo not drawn) gave TAAR1 antag 98.8* and TAAR1 agonist 99.9*.
`CCOC(=O)C1CCN(c2cc3c(cc2NC(=O)c2ccccc2Cl)n(C)c(=O)n3C)CC1` gave TAAR1 antag 55.8*, TAAR1 agonist 4.4, OXTR potentiator -6.1, OXTR ag -1.1 and V1R ag counter -0.2.
Cc1sc2ncn(CC(=O)NCCc3ccccc3)c(=O)c2c1C was read as TAAR1 antag 12.0, TAAR1 agonist 42.0*, OXTR potentiator -7.3, OXTR ag -1.3 and V1R ag counter 0.0.
`CCOC(=O)C1=C(COC(=O)/C=C/c2ccccc2F)NC(=O)NC1C` (stereo not drawn) gave TAAR1 antag 55.9*, TAAR1 agonist 22.9, OXTR potentiator -1.8, OXTR ag -0.1 and V1R ag counter 1.2.
Screening CC(C)(C)OC(=O)N1CCCC(C(=O)Nc2cccc(C(=O)NCCc3ccccc3)c2)C1 (stereo not drawn) returned TAAR1 antag 48.5* and TAAR1 agonist 13.3.
`Cc1ccc(N(C)C(=O)c2cc(S(=O)(=O)N3CCCC3)cn2C)cc1` gave TAAR1 antag -9.2, TAAR1 agonist -0.4, OXTR potentiator -8.1, OXTR ag 0.6 and V1R ag counter 1.7.
For CC(C)c1ccc(OCc2ccc(C(=O)N3CCN(c4ccccn4)CC3)cc2)cc1 the results were TAAR1 antag 56.7*, TAAR1 agonist 8.5, OXTR potentiator -9.4, OXTR ag -0.4 and V1R ag counter 1.2.
Screening CCn1c(=O)c(C(=O)Nc2nc3ccccc3[nH]2)c(O)c2ccccc21 returned TAAR1 antag 92.6*, TAAR1 agonist 14.5, OXTR potentiator -9.8, OXTR ag 17.1 and V1R ag counter 0.7.
Screening Cc1ccc(-c2nc(-c3ccncc3)no2)cc1 returned TAAR1 antag -28.4 and TAAR1 agonist 4.6.
CCCN(c1ccc(OCC)cc1)S(=O)(=O)c1ccc2c(c1)NC(=O)CO2 was read as TAAR1 antag -0.6, TAAR1 agonist 1.1, OXTR potentiator -12.9, OXTR ag -1.6 and V1R ag counter 0.3.
O=C(Nc1cccc([N+](=O)[O-])c1)c1ccc(CSc2ccccc2)cc1 was read as TAAR1 antag 52.2*, TAAR1 agonist 14.8, OXTR potentiator -8.8, OXTR ag 1.4 and V1R ag counter 0.7.
CCOC(=O)c1ccc(NC(=S)NCc2ccccc2)cc1 was read as TAAR1 antag 16.9, TAAR1 agonist 6.3, OXTR potentiator -14.2, OXTR ag 6.7 and V1R ag counter 11.3.
`Cc1ccc(OCc2ccc(C(=O)NCc3cccnc3)cc2)cc1C` gave TAAR1 antag 22.6, TAAR1 agonist 16.7, OXTR potentiator -16.9, OXTR ag 8.6 and V1R ag counter 7.5.
Screening Cc1nn(-c2ccccc2)c(Cl)c1/C=N/NC(=O)OC(C)(C)C returned TAAR1 antag 53.8*, TAAR1 agonist 12.5, OXTR potentiator -4.4, OXTR ag -1.1 and V1R ag counter 5.3.
For O=C1c2cccc3c(N4CCCCC4)ccc(c23)C(=O)N1c1ccc(O)cc1 the results were TAAR1 antag 40.7, TAAR1 agonist 58.6*, OXTR potentiator -16.7, OXTR ag 21.6* and V1R ag counter 22.6*.
For Cc1nn(C2CCS(=O)(=O)C2)c(C)c1CN(C)C(=O)c1cccc(Cl)c1 (stereo not drawn) the results were TAAR1 antag -0.1, TAAR1 agonist 0.2, OXTR potentiator -3.5, OXTR ag 1.7 and V1R ag counter 1.1.
